# Reference: ChEMBL document CHEMBL1127326, “Antitumor agents. 148. Synthesis and biological evaluation of novel 4 beta-amino derivatives of etoposide with better pharmacological profiles” (1994)
# Legend:
# KB [1] = experiment: Cytotoxicity against KB cells after a 3 day incubation; assay type: functional, Homo sapiens; details: Homo sapiens, KB, 72 h; read-out: ID50 (the source's name)
# Method in brief: (§1)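 KB cells (parental ATCC line and resistant variants) exposed to drug at five concentrations […] for 3 days. ID50 is the concentration giving 50% reduction in cell number, derived from the degree of inhibition at the five concentrations.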
# Tumor Cell line [2] = experiment: Drug molar concentration required to inhibit 50% of human tumor cell growth; assay type: functional; details: Homo sapiens, Tumor Cell line
# Method in brief: (§2)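 NCI panel of 54 human tumor lines from eight cancer types, mostly seeded at 20 000 cells/well. Cells were preincubated 24 h without drug, then exposed to five 10-fold dilutions for 48 h, fixed and stained with sulforhodamine B, and read spectrophotometrically. Versus control, GI50 (50% growth inhibition), TGI (0% growth) and LC50 (−50% growth) were calculated; mean graph midpoints average all lines.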
# Tumor Cell line [3] = experiment: Drug concentration required to cause 50% cell death; assay type: functional, Homo sapiens; details: Homo sapiens, Tumor Cell line
# Method in brief: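 NCI in vitro panel of 54 human tumor cell lines from eight cancer types, mostly seeded at 20 000 cells/well and preincubated 24 h without drug. Five 10-fold dilutions were then added for a further 48 h. Cells were fixed in situ and stained with sulforhodamine B, and bound dye was read spectrophotometrically. LC50 (−50% growth versus control) was taken from five-point dose-response curves and reported as the log10 mean-graph midpoint across lines.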
# Tumor Cell line [4] = experiment: Drug concentration required to inhibit total cell growth; assay type: functional, Homo sapiens; details: read-out: Log TGI (converted); method in brief: as §2
# Nucleic Acid = experiment: Percentage inhibition of cellular protein-DNA complex formation; assay type: functional; details: Homo sapiens
# KB [5] = experiment: 50% reduction in the number of KB ATCC cells; assay type: functional; details: Homo sapiens, read-out: ID50 (the source's name); method in brief: as §1
# Tumor Cell line [6] = experiment: Inhibition of human tumor cell growth; assay type: functional; method in brief: as §2
# KB [7] = experiment: 50% reduction in the number of KB 7D (topoisomerase II, aMDR) resistant variant; assay type: functional, Homo sapiens; details: Homo sapiens, KB; read-out: ID50 (the source's name); method in brief: as §1
# KB [8] = experiment: 50% reduction in the number of KB V20C resistant variant; assay type: functional, Homo sapiens; details: Homo sapiens, KB; read-out: ID50 (the source's name); method in brief: as §1
# A549 = experiment: (§3) In vitro anti tumor activity against human non-small cell lung cancer cell lines was determined; assay type: functional
# Method in brief: (§4)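 NCI in vitro screen of 54 human tumour lines from eight cancer types. Cells seeded mostly at 20 000/well, preincubated 24 h without drug, then exposed to five 10-fold dilutions for 48 h. Cells fixed in situ, stained with sulforhodamine B, bound dye solubilised and read spectrophotometrically. GI50, TGI (0% growth) and LC50 (-50% growth) were taken from dose-response curves relative to control. Mean-graph midpoints averaged across all lines.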
# EKVX = experiment: as §3; assay type: functional; method in brief: as §4
# HOP-62 = experiment: as §3; assay type: functional; method in brief: as §4
# HOP-92 = experiment: as §3; assay type: functional; method in brief: as §4
# LXFL 529 = experiment: as §3; assay type: functional; method in brief: as §4
# NCI-H226 = experiment: as §3; assay type: functional; method in brief: as §4
# NCI-H322M = experiment: as §3; assay type: functional; method in brief: as §4
# NCI-H460 = experiment: as §3; assay type: functional; method in brief: as §4
# NCI-H522 = experiment: as §3; assay type: functional; method in brief: as §4
# COLO 205 = experiment: (§5) In vitro anti tumor activity against human colon tumor cell lines was determined; assay type: functional; method in brief: as §4
# DLD-1 = experiment: as §5; assay type: functional; method in brief: as §4
# HCC 2998 = experiment: as §5; assay type: functional; method in brief: as §4
# HCT-116 = experiment: as §5; assay type: functional; method in brief: as §4
# HCT-15 = experiment: as §5; assay type: functional; method in brief: as §4
# HT-29 = experiment: as §5; assay type: functional; method in brief: as §4
# KM-20L2 = experiment: as §5; assay type: functional; method in brief: as §4
# KM12 = experiment: as §5; assay type: functional; method in brief: as §4
# SW-620 = experiment: as §5; assay type: functional; method in brief: as §4
# CCRF-CEM = experiment: (§6) In vitro anti tumor activity against human tumor leukemia cell lines was determined; assay type: functional; method in brief: as §4
# HL-60 = experiment: as §6; assay type: functional; method in brief: as §4
# K562 = experiment: as §6; assay type: functional; method in brief: as §4
# MOLT-4 = experiment: as §6; assay type: functional; method in brief: as §4
# RPMI-8226 = experiment: as §6; assay type: functional; method in brief: as §4
# SR = experiment: as §6; assay type: functional; method in brief: as §4
# DMS-114 = experiment: (§7) In vitro anti tumor activity against human tumor small cell lung cancer cell lines was determined; assay type: functional; method in brief: as §4
# DMS-273 = experiment: as §7; assay type: functional; method in brief: as §4
# LOX IMVI = experiment: (§8) In vitro anti tumor activity against human melanoma cell lines was determined; assay type: functional; method in brief: as §4
# M14 = experiment: as §8; assay type: functional; method in brief: as §4
# M19-MEL = experiment: as §8; assay type: functional; method in brief: as §4
# Malme-3M = experiment: as §8; assay type: functional; method in brief: as §4
# SK-MEL-28 = experiment: as §8; assay type: functional; method in brief: as §4
# SK-MEL-2 = experiment: as §8; assay type: functional; method in brief: as §4
# SK-MEL-5 = experiment: as §8; assay type: functional; method in brief: as §4
# UACC-257 = experiment: as §8; assay type: functional; method in brief: as §4
# UACC-62 = experiment: as §8; assay type: functional; method in brief: as §4
# NCI-H23 = experiment: as §3; details: NCI-H23, read-out: Log GI50 (converted)
# SF-268 = experiment: (§9) In vitro anti tumor activity against human CNS cancer cell lines was determined; assay type: functional; method in brief: as §4
# SF-295 = experiment: as §9; assay type: functional; method in brief: as §4
# SF-539 = experiment: as §9; assay type: functional; method in brief: as §4
# SNB-19 = experiment: as §9; assay type: functional; method in brief: as §4
# SNB-75 = experiment: as §9; assay type: functional; method in brief: as §4
# SNB-78 = experiment: as §9; assay type: functional; method in brief: as §4
# U-251 = experiment: as §9; assay type: functional; method in brief: as §4
# XF498 = experiment: as §9; assay type: functional; method in brief: as §4
# 786-0 = experiment: (§10) In vitro anti tumor activity against human tumor Renal cancer cell lines was determined; assay type: functional; method in brief: as §4
# ACHN = experiment: as §10; assay type: functional; method in brief: as §4
# CAKI-1 = experiment: as §10; assay type: functional; method in brief: as §4
# RXF 393 = experiment: as §10; assay type: functional; method in brief: as §4
# SN12C = experiment: as §10; assay type: functional; method in brief: as §4
# TK-10 = experiment: as §10; assay type: functional; method in brief: as §4
# UO-31 = experiment: as §10; assay type: functional; method in brief: as §4
# IGROV-1 = experiment: (§11) In vitro anti tumor activity against human tumor Ovarian cancer cell lines was determined; assay type: functional; method in brief: as §4
# OVCAR-3 = experiment: as §11; assay type: functional; method in brief: as §4
# OVCAR-4 = experiment: as §11; assay type: functional; method in brief: as §4
# OVCAR-8 = experiment: as §11; assay type: functional; method in brief: as §4
# SK-OV-3 = experiment: as §11; assay type: functional; method in brief: as §4
# [9] = tested on: Panel (56 tumour cell lines); experiment: In vitro anti tumor activity against human tumor cell lines was determined; assay type: functional; method in brief: as §4
smiles,measurement,setting,value
COc1cc([C@@H]2c3cc4c(cc3[C@@H](NCCN3CCCCC3)[C@H]3COC(=O)[C@H]23)OCO4)cc(OC)c1O,IC50,KB [1],1600 nM
same,GI50,Tumor Cell line [2],427 nM
same,LC50,Tumor Cell line [3],36300 nM
same,TGI,"Tumor Cell line [4]; Homo sapiens, Tumor Cell line",3720 nM
COc1cc([C@@H]2c3cc4c(cc3[C@@H](O[C@@H]3O[C@@H]5CO[C@@H](C)O[C@H]5[C@H](O)[C@H]3O)[C@H]3COC(=O)[C@H]23)OCO4)cc(OC)c1O [ETOPOSIDE],Complex formation,Nucleic Acid,100%
same,IC50,KB [5],320 nM
same,IC50,KB [1],200 nM
same,GI50,Tumor Cell line [6],83200 nM
same,IC50,KB [7],18000 nM
same,IC50,KB [8],2300 nM
COc1cc([C@@H]2c3cc4c(cc3[C@@H](NC3CCN(Cc5ccccc5)CC3)[C@H]3COC(=O)[C@H]23)OCO4)cc(OC)c1O,GI50,A549,13.8 nM
same,GI50,EKVX,776 nM
same,GI50,HOP-62,26.9 nM
same,GI50,HOP-92,25.7 nM
same,GI50,LXFL 529,437 nM
same,GI50,NCI-H226,11 nM
same,GI50,NCI-H322M,1070 nM
same,GI50,NCI-H460,< 10 nM
same,GI50,NCI-H522,83.2 nM
same,GI50,COLO 205,178 nM
same,GI50,DLD-1,427 nM
same,GI50,HCC 2998,174 nM
same,GI50,HCT-116,151 nM
same,GI50,HCT-15,123 nM
same,GI50,HT-29,138 nM
same,GI50,KM-20L2,204 nM
same,GI50,KM12,204 nM
same,GI50,SW-620,75.9 nM
same,GI50,CCRF-CEM,22.4 nM
same,GI50,HL-60,13.8 nM
same,GI50,K562,123 nM
same,GI50,MOLT-4,< 10 nM
same,GI50,RPMI-8226,53.7 nM
same,GI50,SR,10 nM
same,GI50,DMS-114,64.6 nM
same,GI50,DMS-273,21.9 nM
same,IC50,KB [5],24 nM
same,IC50,KB [1],21 nM
same,GI50,Tumor Cell line [2],87.1 nM
same,TGI,Tumor Cell line [4],525 nM
same,IC50,KB [7],97.5 nM
same,IC50,KB [8],21.5 nM
same,GI50,LOX IMVI,34.7 nM
same,GI50,M14,47.9 nM
same,GI50,M19-MEL,204 nM
same,GI50,Malme-3M,112 nM
same,GI50,SK-MEL-28,324 nM
same,GI50,SK-MEL-2,240 nM
same,GI50,SK-MEL-5,74.1 nM
same,GI50,UACC-257,257 nM
same,GI50,UACC-62,36.3 nM
same,GI50,NCI-H23,40.7 nM
same,GI50,SF-268,129 nM
same,GI50,SF-295,36.3 nM
same,GI50,SF-539,53.7 nM
same,GI50,SNB-19,93.3 nM
same,GI50,SNB-75,219 nM
same,GI50,SNB-78,933 nM
same,GI50,U-251,26.3 nM
same,GI50,XF498,132 nM
same,GI50,786-0,33.1 nM
same,GI50,ACHN,18.2 nM
same,GI50,CAKI-1,275 nM
same,GI50,RXF 393,398 nM
same,GI50,SN12C,39.8 nM
same,GI50,TK-10,195 nM
same,GI50,UO-31,87.1 nM
same,GI50,IGROV-1,38.9 nM
same,GI50,OVCAR-3,302 nM
same,GI50,OVCAR-4,1120 nM
same,GI50,OVCAR-8,97.7 nM
same,GI50,SK-OV-3,53.7 nM
same,GI50,[9],87.1 nM
